Measurements taken from ChEMBL document CHEMBL3046705, “Design and synthesis of benzoylphenylureas with fluorinated substituents on the aniline ring as insect growth regulators” (2011).

How the values were obtained:
Format in all cases: functional
Mythimna separata [1] = experiment: Insecticidal activity against fourth-instar larval stage of Mythimna separata (Oriental armyworm) infested drug-pretreated corn leaves assessed as mortality at 200 mg/l at 25 +/-1 degC after 4 days
Mythimna separata [2] = experiment: Insecticidal activity against fourth-instar larval stage of Mythimna separata (Oriental armyworm) infested drug-pretreated corn leaves assessed as mortality at 100 mg/l at 25 +/-1 degC after 4 days
Culex pipiens pallens [3] = experiment: Insecticidal activity against fourth-instar larval stage of Culex pipiens pallens (mosquito) assessed as mortality at 0.05 mg/l at 25 +/-1 degC after 8 days; settings: 192 h
Procedure, shortened: (§1)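 Larvicidal test against mosquito larvae followed a previously reported procedure. Test solutions were made by dissolving each compound in acetone and adding distilled water to give the series of concentrations.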

Culex pipiens pallens [4] = experiment: Insecticidal activity against fourth-instar larval stage of Culex pipiens pallens (mosquito) assessed as mortality at 0.025 mg/l at 25 +/-1 degC after 8 days; settings: 192 h; procedure, shortened: as §1
Mythimna separata [5] = experiment: Insecticidal activity against fourth-instar larval stage of Mythimna separata (Oriental armyworm) infested drug-pretreated corn leaves assessed as mortality at 50 mg/l at 25 +/-1 degC after 4 days
Culex pipiens pallens [6] = experiment: Insecticidal activity against fourth-instar larval stage of Culex pipiens pallens (mosquito) assessed as mortality at 0.1 mg/l at 25 +/-1 degC after 8 days; settings: 192 h; procedure, shortened: as §1
Culex pipiens pallens [7] = experiment: Insecticidal activity against fourth-instar larval stage of Culex pipiens pallens (mosquito) assessed as mortality at 0.25 mg/l at 25 +/-1 degC after 8 days; settings: 192 h; procedure, shortened: as §1
Mythimna separata [8] = experiment: Insecticidal activity against fourth-instar larval stage of Mythimna separata (Oriental armyworm) infested drug-pretreated corn leaves assessed as mortality at 5 mg/l at 25 +/-1 degC after 4 days
Mythimna separata [9] = experiment: Insecticidal activity against fourth-instar larval stage of Mythimna separata (Oriental armyworm) infested drug-pretreated corn leaves assessed as mortality at 2.5 mg/l at 25 +/-1 degC after 4 days
Mythimna separata [10] = experiment: Insecticidal activity against fourth-instar larval stage of Mythimna separata (Oriental armyworm) infested drug-pretreated corn leaves assessed as mortality at 1 mg/l at 25 +/-1 degC after 4 days
Culex pipiens pallens [11] = experiment: Insecticidal activity against fourth-instar larval stage of Culex pipiens pallens (mosquito) assessed as mortality at 2 mg/l at 25 +/-1 degC after 8 days; settings: 192 h; procedure, shortened: as §1
Mythimna separata [12] = experiment: Insecticidal activity against fourth-instar larval stage of Mythimna separata (Oriental armyworm) infested drug-pretreated corn leaves assessed as mortality at 10 mg/l at 25 +/-1 degC after 4 days
Mythimna separata [13] = experiment: Insecticidal activity against fourth-instar larval stage of Mythimna separata (Oriental armyworm) infested drug-pretreated corn leaves assessed as mortality at 25 mg/l at 25 +/-1 degC after 4 days
Culex pipiens pallens [14] = experiment: Insecticidal activity against fourth-instar larval stage of Culex pipiens pallens (mosquito) assessed as mortality at 0.005 mg/l at 25 +/-1 degC after 8 days; settings: 192 h; procedure, shortened: as §1
Culex pipiens pallens [15] = experiment: Insecticidal activity against fourth-instar larval stage of Culex pipiens pallens (mosquito) assessed as mortality at 0.01 mg/l at 25 +/-1 degC after 8 days; settings: 192 h; procedure, shortened: as §1
Culex pipiens pallens [16] = experiment: Insecticidal activity against fourth-instar larval stage of Culex pipiens pallens (mosquito) assessed as mortality at 0.0025 mg/l at 25 +/-1 degC after 8 days; settings: 192 h; procedure, shortened: as §1

Structure (SMILES)	mortality at 0.05 µg/mL (Culex pipiens pallens [3])	mortality at 0.025 µg/mL (Culex pipiens pallens [4])	mortality at 50 µg/mL (Mythimna separata [5])	mortality at 0.1 µg/mL (Culex pipiens pallens [6])	mortality at 5 µg/mL (Mythimna separata [8])	mortality at 2.5 µg/mL (Mythimna separata [9])	mortality at 1 µg/mL (Mythimna separata [10])	mortality at 10 µg/mL (Mythimna separata [12])	mortality at 0.005 µg/mL (Culex pipiens pallens [14])	further results
O=C(NC(=O)c1c(F)cccc1F)Nc1ccc(OCC=C(Cl)Cl)cc1	70%	60%	60%	100%	–	–	–	–	–	mortality at 200 µg/mL (Mythimna separata [1]): 90%; mortality at 100 µg/mL (Mythimna separata [2]): 80%
O=C(NC(=O)c1c(F)cccc1F)Nc1ccc(COC(C(F)(F)F)C(F)(F)F)cc1	30%	–	0%	80%	–	–	–	–	–	mortality at 200 µg/mL (Mythimna separata [1]): 40%; mortality at 100 µg/mL (Mythimna separata [2]): 10%; mortality at 0.25 µg/mL (Culex pipiens pallens [7]): 100%
O=C(NC(=O)c1c(F)cccc1F)Nc1ccc(OC(C(F)(F)F)C(F)(F)F)cc1	80%	70%	–	100%	90%	80%	0%	–	–	–
O=C(NC(=O)c1c(F)cccc1F)Nc1ccc(COc2cc(Cl)c(OC(F)(F)C(F)F)c(Cl)c2)cc1	–	–	–	–	10%	–	–	40%	–	mortality at 2 µg/mL (Culex pipiens pallens [11]): 0%; mortality at 25 µg/mL (Mythimna separata [13]): 100%
O=C(NC(=O)c1c(F)cccc1F)Nc1ccc(Oc2cc(Cl)c(OC(F)(F)C(F)F)c(Cl)c2)c(Cl)c1	–	100%	100%	–	–	–	–	60%	30%	mortality at 0.01 µg/mL (Culex pipiens pallens [15]): 80%; mortality at 25 µg/mL (Mythimna separata [13]): 90%
O=C(NC(=O)c1c(F)cccc1F)Nc1ccc(Oc2cc(Cl)c(OC(F)(F)C(F)F)c(Cl)c2)cc1	–	–	–	–	–	100%	0%	–	100%	mortality at 0.0025 µg/mL (Culex pipiens pallens [16]): 50%
O=C(NC(=O)c1c(F)cccc1F)Nc1ccc(C(F)(C(F)(F)F)C(F)(F)F)cc1	–	–	–	–	100%	90%	0%	–	90%	mortality at 0.0025 µg/mL (Culex pipiens pallens [16]): 80%; mortality at 0.01 µg/mL (Culex pipiens pallens [15]): 100%
O=C(NC(=O)c1c(F)cccc1F)Nc1cc(Cl)c(OC(F)(F)C(F)F)c(Cl)c1 [HEXAFLUMURON]	–	–	–	–	–	–	–	80%	–	mortality at 0.25 µg/mL (Culex pipiens pallens [7]): 100%
